Results taken from ChEMBL document CHEMBL4680339, “Synthesis and bioevaluation of N-(3,4,5-trimethoxyphenyl)-1H-pyrazolo[3,4-b]pyridin-3-amines as tubulin polymerization inhibitors with anti-angiogenic effects” (Bioorg Med Chem, 2021).
One block for each molecule: values may come before it. Activity calls are given as the source filed them. The calls are words filed in the database; no cut-off is given here.

Tests used:
MCF7 [1] = assay: Antiproliferative activity against human MCF7 cells assessed as reduction in cell growth incubated for 72 hrs by MTT assay; assay type: functional, cell-based; settings: MCF7, 72 h
Method in brief: (§1)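 Log-phase cells seeded at 5 × 10³/well and grown 24 h, then exposed to graded compound concentrations for 72 h. MTT (5 mg/mL) added for 4 h; formazan dissolved in DMSO and absorbance read at 490 nm. IC50 calculated from growth inhibition; means ± SD of triplicate experiments.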

WI-38 = assay: Cytotoxicity against human WI-38 cells assessed as reduction in cell growth incubated for 72 hrs by MTT assay; assay type: cell-based; settings: WI-38, 72 h; method in brief: as §1
HeLa = assay: Antiproliferative activity against human HeLa cells assessed as reduction in cell growth incubated for 72 hrs by MTT assay; assay type: functional, cell-based; method in brief: as §1
A549 = assay: Antiproliferative activity against human A549 cells assessed as reduction in cell growth incubated for 72 hrs by MTT assay; assay type: functional, cell-based; settings: A549, 72 h; method in brief: as §1
HepG2 = assay: Antiproliferative activity against human HepG2 cells assessed as reduction in cell growth incubated for 72 hrs by MTT assay; assay type: functional, cell-based; settings: HepG2, 72 h; method in brief: as §1
HCT-116 = assay: Antiproliferative activity against human HCT-116 cells assessed as reduction in cell growth incubated for 72 hrs by MTT assay; assay type: functional, cell-based; settings: HCT-116, 72 h; method in brief: as §1
MCF7 [2] = assay: Disruption of microtubule organization in human MCF7 cells assessed as microtubules spindle shrinkage around the centre of the cell at 100 nM incubated for 6 hrs by immunofluorescence based laser scanning confocal microscopic analysis; assay type: functional
Method in brief: (§2)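 MCF-7 cells (3 × 10⁴) grown 24 h in confocal dishes, then treated 6 h with compound. Fixed in prewarmed 4% paraformaldehyde, permeabilized with 0.5% Triton X-100, blocked with 10% goat serum. Stained with mouse anti-tubulin (4 °C overnight), Alexa Fluor 488 secondary, and DAPI. Imaged by laser scanning confocal microscopy.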

MCF7 [3] = assay: Induction of apoptosis in human MCF7 cells; assay type: functional, cell-based
MCF7 [4] = assay: Induction of cell cycle arrest in human MCF7 cells assessed as accumulation in G1 phase at 5 nM incubated for 24 hrs by PI staining based flow cytometry analysis (reference value: 63.70 %); assay type: functional
HUVEC [5] = assay: Cytotoxicity against HUVEC cells assessed as reduction in cell growth incubated for 72 hrs by MTT assay; assay type: cell-based; settings: Homo sapiens; method in brief: as §1
MCF7 [6] = assay: Induction of cell cycle arrest in human MCF7 cells assessed as accumulation in G1 phase at 10 nM incubated for 24 hrs by PI staining based flow cytometry analysis (reference value: 63.70 %); assay type: functional
MCF7 [7] = assay: Induction of cell cycle arrest in human MCF7 cells assessed as accumulation in S phase at 5 nM incubated for 24 hrs by PI staining based flow cytometry analysis (reference value: 19.50 %); assay type: functional
HUVEC [8] = assay: Antimigratory activity against human HUVEC assessed as cell migration rate at 0.5 uM incubated for 12 hrs by wound healing assay (reference value: 68.5 %); assay type: functional
MCF7 [9] = assay: Induction of cell cycle arrest in human MCF7 cells assessed as accumulation in G2/M phase at 10 nM incubated for 24 hrs by PI staining based flow cytometry analysis (reference value: 16.81 %); assay type: functional
HUVEC [10] = assay: Antimigratory activity against human HUVEC assessed as cell migration rate at 0.5 uM incubated for 24 hrs by wound healing assay (reference value: 100 %); assay type: functional
HUVEC [11] = assay: Upregulation of TIMP-1 protein expression in HUVEC at 0.05 to 1 uM incubated for 24 hrs by Western blot analysis; assay type: functional; settings: Homo sapiens, dose 0.05-1 µM
Method in brief: (§3)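 HUVECs exposed to various compound concentrations for 24 h. MMP-9 and TIMP-1 measured by western blot: RIPA lysates, equal protein loads on 8–12% SDS-PAGE, nitrocellulose transfer, primary antibodies overnight at 4 °C, HRP secondary, ECL detection.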

Sus scrofa = species: Sus scrofa; assay: (§4) Inhibition of pig brain tubulin polymerization by spectrophotometric method; assay type: tissue-based
Method in brief: (§5)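 Pig brain tubulin, purified by three assembly/disassembly cycles and phosphocellulose chromatography, mixed with compound at various concentrations. Buffer: PEM (100 mM PIPES, 1 mM MgCl₂, 1 mM EGTA) with 1 mM GTP and 5% glycerol. Polymerization followed at 37 °C by light scattering at 340 nm; plateau absorbance used for calculation.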

[12] = as §4; assay type: tissue-based, Sus scrofa; method in brief: as §5
HUVEC [13] = assay: Antimigratory activity against human HUVEC assessed as cell migration rate at 0.1 uM incubated for 12 hrs by wound healing assay (reference value: 68.5 %); assay type: functional
HUVEC [14] = assay: Antimigratory activity against human HUVEC assessed as cell migration rate at 0.1 uM incubated for 24 hrs by wound healing assay (reference value: 100 %); assay type: functional
HUVEC [15] = assay: Antimigratory activity against human HUVEC assessed as cell migration rate at 1 uM incubated for 12 hrs by wound healing assay (reference value: 68.5 %); assay type: functional
MCF7 [16] = assay: Induction of cell cycle arrest in human MCF7 cells assessed as accumulation in S phase at 10 nM incubated for 24 hrs by PI staining based flow cytometry analysis (reference value: 19.50 %); assay type: functional
MCF7 [17] = assay: Disruption of microtubule organization in human MCF7 cells assessed as microtubules shrinkage around the nucleus at 10 nM incubated for 6 hrs by immunofluorescence based laser scanning confocal microscopic analysis; assay type: functional, cell-based; method in brief: as §2
MCF7 [18] = assay: Induction of cell cycle arrest in human MCF7 cells assessed as reduction in CyclinB1 expression incubated for 24 hrs by Western blot analysis; assay type: functional, cell-based; settings: dose 10-100 nM
Method in brief: (§6)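 MCF-7 cells treated 24 h with 0, 10, 50 or 100 nM compound and lysed in RIPA buffer. Equal protein loads separated by 8–12% SDS-PAGE, transferred to nitrocellulose and blocked with 5% milk. Probed overnight at 4 °C with primary antibodies to Cdc25c, Cdc2 and Cyclin B1, then HRP secondary, with ECL detection. Densitometry averaged from two independent experiments.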

MCF7 [19] = assay: Induction of cell cycle arrest in human MCF7 cells assessed as accumulation in G2/M phase at 5 nM incubated for 24 hrs by PI staining based flow cytometry analysis (reference value: 16.81 %); assay type: functional
HUVEC [20] = assay: Antivascular activity against HUVEC assessed as reduction in tube formation incubated for 6 hrs by matrigel based inverted fluorescence microscopic analysis; assay type: functional, cell-based; settings: Homo sapiens, dose 0.1-1 µM
Method in brief: (§7)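 Matrigel polymerized 30 min at 37 °C. HUVECs in ECM medium with 20% FBS seeded at 5 × 10⁴/well with compound at 0, 0.1, 0.5 or 1 μM. After 6 h, tubule formation was photographed under an inverted microscope (×100).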

HUVEC [21] = assay: Downregulation of MMP-9 protein expression in HUVEC at 0.05 to 1 uM incubated for 24 hrs by Western blot analysis; assay type: functional; settings: Homo sapiens, dose 0.05-1 µM; method in brief: as §3
MCF7 [22] = assay: Disruption of microtubule organization in human MCF7 cells assessed as breakage and abnormal spindle formation incubated for 6 hrs by immunofluorescence based laser scanning confocal microscopic analysis; assay type: functional, cell-based; settings: dose 10-100 nM; method in brief: as §2
HUVEC [23] = assay: Antimigratory activity against human HUVEC assessed as cell migration rate at 1 uM incubated for 24 hrs by wound healing assay (reference value: 100 %); assay type: functional
MCF7 [24] = assay: Reduction in VEGF-A expression in human MCF7 cells at 50 to 100 nM incubated for 24 hrs by Western blot analysis; assay type: functional, cell-based; settings: dose 50-100 nM
Method in brief: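 MCF-7 cells treated with compound at various concentrations for 24 h. VEGF-A protein assessed by western blot (RIPA lysis, SDS-PAGE, nitrocellulose transfer, ECL detection) with quantitative densitometry. Mean ± SD, three independent experiments.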

HUVEC [25] = assay: Antiinvasive activity against human HUVEC incubated for 24 hrs by crystal violet staining based inverted fluorescence microscopic transwell assay; assay type: functional, cell-based; settings: dose 0.05-1 µM
Method in brief: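 Transwell inserts pre-coated with Matrigel (5 h, 37 °C). Cells in serum-free medium with 0, 0.05, 0.1, 0.5 or 1 μM compound were added to the upper well at 5 × 10⁵ cells/mL; the lower chamber held ECM with 10% FBS. After 24 h at 37 °C, invaded cells were methanol-fixed, stained with 0.1% crystal violet and counted in three random fields. Mean ± SD, three independent experiments.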

HUVEC [26] = assay: Antivascular activity against HUVEC assessed as disruption of vascular structure incubated for 6 hrs by matrigel based inverted fluorescence microscopic analysis; assay type: functional, cell-based; settings: Homo sapiens, dose 0.1-1 µM
Method in brief: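 Capillary-like networks were formed by HUVECs on Matrigel over 6 h, then exposed to vehicle or compound (0.1, 0.5, 1 μM) in serum-free DMEM for 6 h and photographed. Remaining tubes were counted; disruption = [1 − (tubes treated/tubes vehicle)] × 100%.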

MCF7 [27] = assay: Induction of cell cycle arrest in human MCF7 cells assessed as reduction in Cdc25c expression incubated for 24 hrs by Western blot analysis; assay type: functional, cell-based; settings: dose 10-100 nM; method in brief: as §6
MCF7 [28] = assay: Induction of cell cycle arrest in human MCF7 cells assessed as reduction in Cdc2 expression incubated for 24 hrs by Western blot analysis; assay type: functional, cell-based; settings: dose 10-100 nM; method in brief: as §6
HUVEC [29] = assay: Antivascular activity against HUVEC assessed as reduction in tube formation at 0.1 microM incubated for 6 hrs by matrigel based inverted fluorescence microscopic analysis; assay type: functional, cell-based; settings: Homo sapiens; method in brief: as §7
HUVEC [30] = assay: Antivascular activity against HUVEC assessed as reduction in tube formation at 1 microM incubated for 6 hrs by matrigel based inverted fluorescence microscopic analysis; assay type: functional; settings: Homo sapiens; method in brief: as §7

SMILES: COc1ccc2c(N(C)c3cc(OC)c(OC)c(OC)c3)nn(C)c2n1
IC50 (MCF7 [1]): > 50 µM
IC50 (WI-38): 22.8 µM
IC50 (HeLa): 0.59 µM
IC50 (A549): > 50 µM
IC50 (HepG2): 2.52 µM
IC50 (HCT-116): > 50 µM

SMILES: COc1ccc2c(Nc3cc(OC)c(OC)c(OC)c3)nn(C3CCCC3)c2n1
IC50 (MCF7 [1]): 22.4 µM
IC50 (WI-38): 73.8 µM
IC50 (HeLa): 6.28 µM
IC50 (A549): > 50 µM
IC50 (HepG2): > 50 µM
IC50 (HCT-116): > 50 µM

SMILES: COc1ccc2c(N(Cc3ccccc3)c3cc(OC)c(OC)c(OC)c3)n[nH]c2n1
IC50 (MCF7 [1]): 10.3 µM
IC50 (WI-38): 1.67 µM
IC50 (HeLa): 3.19 µM
IC50 (A549): > 50 µM
IC50 (HepG2): 7.38 µM
IC50 (HCT-116): 3.37 µM

SMILES: COc1ccc(/C=C\c2cc(OC)c(OC)c(OC)c2)cc1O [COMBRETASTATIN A4]
IC50 (MCF7 [1]): 0.034 µM
IC50 (WI-38): 31.6 µM
IC50 (HeLa): 0.005 µM
IC50 (A549): 0.058 µM
IC50 (HepG2): 0.28 µM
IC50 (HCT-116): 0.029 µM

SMILES: COc1ccc2c(Nc3cc(OC)c(OC)c(OC)c3)nn(C)c2n1
IC50 (MCF7 [1]): > 50 µM
IC50 (WI-38): 2.43 µM
IC50 (HeLa): 6.07 µM
IC50 (A549): > 50 µM
IC50 (HepG2): 6.24 µM
IC50 (HCT-116): > 50 µM

Continued, in another order:

IC50 (MCF7 [1]): 0.067 µM
IC50 [12]: 14 µM
IC50 (HeLa): 0.21 µM
IC50 (A549): 6 µM
IC50 (HepG2): 4.79 µM
IC50 (HCT-116): 0.26 µM
SMILES: COc1ccc2c(N(C)c3cc(OC)c(OC)c(OC)c3)n[nH]c2n1
Activity (MCF7 [2]): Active
Activity (MCF7 [3]): inactive
Activity (MCF7 [4]): 26.47%
IC50 (HUVEC [5]): 23.5 µM
Activity (MCF7 [6]): 9.16%
Activity (MCF7 [7]): 10.02%
Activity (HUVEC [8]): 11.3%
Activity (MCF7 [9]): 80.73%
Activity (HUVEC [10]): 26.6%
IC50 (WI-38): 23.4 µM
Activity (HUVEC [11]): Active
inhibition (Sus scrofa): Dose-dependent effect
Activity (HUVEC [13]): 12.4%
Activity (HUVEC [14]): 26.4%
Activity (HUVEC [15]): 10.9%
Activity (MCF7 [16]): 10.11%
Activity (MCF7 [17]): Active
Activity (MCF7 [18]): Dose-dependent effect
Activity (MCF7 [19]): 63.5%
Activity (HUVEC [20]): Dose-dependent effect
inhibition (HUVEC [21]): Active
Activity (MCF7 [22]): Dose-dependent effect
Activity (HUVEC [23]): 22.4%
inhibition (MCF7 [24]): Active
Activity (HUVEC [25]): Dose-dependent effect
Activity (HUVEC [26]): Dose-dependent effect
Activity (MCF7 [27]): Dose-dependent effect
Activity (MCF7 [28]): Dose-dependent effect
Activity (HUVEC [29]): Active
inhibition at 1 µM (HUVEC [30]): 100%

IC50 (MCF7 [1]): 2.35 µM
IC50 (HeLa): 0.18 µM
IC50 (A549): 20.6 µM
IC50 (HepG2): 5.46 µM
IC50 (HCT-116): 2.18 µM
SMILES: COc1ccc2c(N(CC3CC3)c3cc(OC)c(OC)c(OC)c3)n[nH]c2n1
IC50 (WI-38): 1.29 µM

IC50 (MCF7 [1]): 1.72 µM
IC50 (HeLa): 1.77 µM
IC50 (A549): 31.8 µM
IC50 (HepG2): > 50 µM
IC50 (HCT-116): 3.66 µM
SMILES: COCCN(c1cc(OC)c(OC)c(OC)c1)c1n[nH]c2nc(OC)ccc12
IC50 (WI-38): 30.9 µM
